# Measured values published in PMC8103725 (FASEB BioAdvances, 2021).
# What was measured:
# hCMEC/D3 cells [1] = experiment: Western blot of pAkt‐S473 and total Akt in hCMEC/D3 cells; assay type: cell-based, human; details: for effect on Akt phosphorylation induced by HKi2: with HKi2 50 μM, MK‐2206 20 μM, LY294002 10 μM
# How it was run: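 hCMEC/D3 cells were treated with 50 μM test compound or DMSO and washed twice in ice‑cold HBSS. They were lysed in RIPA (50 mM Tris pH 7.5, 150 mM NaCl, 1% NP‑40, 0.5% deoxycholate, 0.1% SDS, 2 mM EDTA, 50 mM NaF) with protease/phosphatase inhibitors and 1 mM Na3VO4. Lysates were spun at 20,000xg for 15 min at 4°C, resolved on 4–12% gels, and immunoblotted for phospho‑Akt Ser473 (1:250) and total Akt. Data are mean ± SEM.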
# [2] = molecular target: HEG1–KRIT1 interaction (EGFP‐KRIT1 FERM domain binding to HEG1 cytoplasmic tail on beads) (Homo sapiens, UniProt O00522); experiment: Flow cytometry bead assay for the HEG1–KRIT1 FERM domain interaction; details: for inhibition of the HEG1–KRIT1 interaction: result in words
# [3] = system: PARD3 binding to HEG1 cytoplasmic tail; experiment: PARD3 pulldown assay with HEG1 matrix; parameters: species or system human; details: HUVEC lysates, 35 μM compound
# How it was run: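 Clarified lysate (600 μg) was rotated overnight at 4°C with 20 μL neutravidin agarose carrying HEG1 wild‑type (1274–1381) or ΔYF (1274–1379) tail. Incubations contained DMSO, 35 μM test compound or 35 μM 2‑hydroxy‑1‑naphthoic acid. After three washes, bound PARD3 was detected by SDS–PAGE immunoblot with rabbit polyclonal anti‑PARD3.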
# hCMEC/D3 cells [4] = experiment: qPCR of KLF4 and KLF2 mRNA in hCMEC/D3 cells; assay type: cell-based, human; details: 50 μM, 4 h
# How it was run: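 Test compound came from a 10 mM DMSO stock, rotated 30 min at RT before use. hCMEC/D3 cells (passages 30–37, collagen‑coated, EGM‑2 MV, 37°C/5% CO2) were treated at the indicated doses (12 h dose–response) or over a time course, versus DMSO. RNA was extracted with TRIzol, and 1 µg was reverse‑transcribed with SuperScript III. qPCR used actin normalization and 2−ΔΔCT. Results are relative to vehicle ± SEM: n=3 t test, or n=4 one‑way ANOVA.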
# hCMEC/D3 cells [5] = experiment: Propidium iodide staining, cell viability; assay type: cell-based, human; details: 50 μM, 24 h, vs vehicle
# How it was run: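 hCMEC/D3 cells were treated with test compound or the same DMSO concentration, then resuspended in PBS with 1% BSA and stained with propidium iodide. Samples were analysed by flow cytometry, counting PI‑positive cells as dead. Results are percentage viable cells ± SEM, n=3, one‑way ANOVA.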
# HUVEC = experiment: Genome‐wide RNA sequencing of HUVEC; assay type: cell-based, human; details: same conditions as HKi2, vs vehicle; data not shown
# How it was run: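 HUVEC (passages 4–7) were grown on fibronectin in complete EGM‑2 at 37°C, 5% CO2, then given 75 μM test compound or DMSO for 24 h. Only RNA with RIN >8 was used; 400 ng went into TruSeq stranded mRNA libraries. Libraries were sequenced on HiSeq2500 (SR100, 30 million reads), mapped to GRCh release 96 with Hisat2, and analysed for differential expression with EdgeR.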
# [6] = system: klf2a expression in arterial and venous endothelium; experiment: Zebrafish klf2a reporter Tg; assay type: in vivo; details: 4 μM, 4 h from 26 hpf
# How it was run: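 Tg(klf2a:H2B‑EGFP);Tg(kdrl:mCherry) embryos were exposed to test compound dissolved in fish egg water. At 30 hpf they were paralysed with tricaine and imaged by confocal microscopy. Nuclear EGFP intensity in vasculature was measured on nuclei outlined through Z, seven nuclei per embryo. Each experiment used two treated and two control embryos; two independent experiments were analysed.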
# [7] = Aqueous solubility in assay buffer; assay type: physicochemical; details: assay buffer conditions
# Sequence of HEG1–KRIT1 interaction (EGFP‐KRIT1 FERM domain binding to HEG1 cytoplasmic tail on beads) (O00522 417-736): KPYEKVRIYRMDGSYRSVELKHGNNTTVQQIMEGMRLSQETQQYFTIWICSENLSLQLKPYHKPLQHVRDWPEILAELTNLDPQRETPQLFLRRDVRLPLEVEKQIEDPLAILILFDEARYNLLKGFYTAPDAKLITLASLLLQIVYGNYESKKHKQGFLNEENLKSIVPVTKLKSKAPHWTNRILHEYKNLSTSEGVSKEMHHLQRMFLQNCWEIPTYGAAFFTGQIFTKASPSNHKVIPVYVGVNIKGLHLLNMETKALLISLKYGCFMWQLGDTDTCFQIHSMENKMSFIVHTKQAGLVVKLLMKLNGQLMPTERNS
smiles,measurement,setting,value
NC1(c2ccc(-c3nc4ccn5c(=O)[nH]nc5c4cc3-c3ccccc3)cc2)CCC1 [MK‐2206],effect on Akt phosphorylation induced by HKi2,hCMEC/D3 cells [1],prevent the increase in Akt phosphorylation
O=Cc1nccc2ccccc12 [Compound 8],inhibition of the HEG1–KRIT1 interaction,[2],no inhibition
O=c1cc(N2CCOCC2)oc2c(-c3ccccc3)cccc12 [LY294002],effect on Akt phosphorylation induced by HKi2,hCMEC/D3 cells [1],prevented an increase in Akt signaling
"O=C(O)c1c(O)ccc2ccccc12 [Compound 9, 2‐hydroxy‐1‐naphthoic acid]",inhibition of the HEG1–KRIT1 interaction,[2],does not block KRIT1 binding to HEG1
same,PARD3 binding to HEG1,[3],no effects
same,KLF2 mRNA levels,hCMEC/D3 cells [4],did not elevate
same,KLF4 mRNA levels,hCMEC/D3 cells [4],did not elevate
same,cell viability,hCMEC/D3 cells [5],no statistical difference
same,effects on HUVECs gene expression by RNA‐Seq,HUVEC,no significant effects
same,nuclear EGFP (klf2a reporter) in arterial and venous endothelium,[6],no effects
same,Akt phosphorylation (pAkt‐S473),"hCMEC/D3 cells [1]; 50 μM, 4 h",did not elevate Akt activity
"CC(NC(=O)c1ccccc1/N=C/c1c(O)ccc2ccccc12)c1ccccc1 (centres unmarked) [HKi1, Sirtinol]",IC50,"[2]; IC50, competition, 70 nM EGFP‐KRIT1 FERM domain, 150 nM HEG1 on the beads",~10 µM
same,aqueous solubility,[7],poor solubility
O=Cc1cc(-c2ccccc2)ccc1O [Compound 6],inhibition of the HEG1–KRIT1 interaction,[2],moderate inhibition activity
